NPY2 pot ag: potentiates or activates human NPY-Y2 receptor; P49146; cells expressing NPY-Y2, potentiator/agonist read-out; activation, % at 3.6 µM; 220,000 compounds, 0.45% hits; AID 1359; in the data active = activation above about 27%;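 also: cells stimulated with NPY near EC25 plus isoproterenol at EC100; 0% = vehicle plus submaximal agonist and 100% = vehicle plus saturating agonist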
Target sequence (P49146 whole entry, looked up): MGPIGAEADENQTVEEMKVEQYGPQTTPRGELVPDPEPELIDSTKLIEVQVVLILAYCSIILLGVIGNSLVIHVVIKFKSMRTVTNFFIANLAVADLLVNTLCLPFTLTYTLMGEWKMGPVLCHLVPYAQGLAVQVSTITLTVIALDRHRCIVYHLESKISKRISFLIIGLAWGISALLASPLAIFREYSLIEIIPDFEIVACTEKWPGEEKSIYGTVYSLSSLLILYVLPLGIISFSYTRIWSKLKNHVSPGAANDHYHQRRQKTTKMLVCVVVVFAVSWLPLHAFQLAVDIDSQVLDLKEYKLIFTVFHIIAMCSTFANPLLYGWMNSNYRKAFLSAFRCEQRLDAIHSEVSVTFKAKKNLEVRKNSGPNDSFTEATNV
NPY1 pot ag: potentiates or activates human NPY-Y1 receptor; activation, % at 3.6 µM; 220,000 compounds, 0.37% hits; NPY-Y1 expressing cells, potentiator/agonist activation; in the data active = activation above about 33%, passing the limit was not always enough;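 also: cells stimulated with NPY at EC10 then isoproterenol at EC100; 0% = low agonist plus stimulus and 100% = saturating agonist plus stimulus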
NPY Y2 blocker: antagonists of human neuropeptide Y receptor Y2 | NPY-Y2 expressing cells, antagonist mode | inhibition, % at 2.7 µM | 140,000 compounds, 0.99% hits | AID 793; in the data active = inhibition above about 17%;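 also: 0% = vehicle with agonist challenge and 100% = reference antagonist with challenge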
NPY Y1 blocker: NPY-Y1 (human) receptor antagonism | P25929 | AID 1040 | HEK293-CNG Y1 cells, membrane potential fluorescence; NPY at EC95, then isoproterenol | inhibition, % at 3.6 µM | 200,000 compounds, 1% hits;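 active = inhibition above the campaign mean inhibition of all tested compounds plus 3 SD, cut at about 20% in these data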;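 also: 0% = DMSO wells given NPY plus isoproterenol and 100% = isoproterenol alone without NPY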
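Material: HEK293 cells co-expressing NPY Y1 receptor and cyclic-nucleotide gated channel. Timing: compound incubation 1 h at room temperature, readout 45 min post-stimulation. Signal: fluorescence, membrane potential probe.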
Starred values were filed as active, the others as inactive. Hits are enriched below; roughly 1.8% of the tested compounds scored in any of these assays.

`Cc1ccccc1CSc1nnc2ccc(-c3ccncc3)nn12` gave NPY2 pot ag -18.8, NPY1 pot ag -23.3 and NPY Y1 blocker 2.5.
CC1CC(C)CN(c2oc(-c3ccco3)nc2C#N)C1 (stereo unspecified) was read as NPY2 pot ag 2.7, NPY1 pot ag -32.9, NPY Y2 blocker 27.4* and NPY Y1 blocker 23.6*.
`COc1cc(-c2cn(S(=O)(=O)c3cccc4nsnc34)nc2N)cc(OC)c1OC` gave NPY2 pot ag -9.4, NPY1 pot ag -26.5, NPY Y2 blocker 17.7* and NPY Y1 blocker 22.9*.
Screening O=C(NC1CCCC1)C(c1ccccc1)N(Cc1ccc2c(c1)OCO2)C(=O)Cc1cccs1 (stereo unspecified) returned NPY2 pot ag -7.6, NPY1 pot ag -34.4, NPY Y2 blocker 21.2* and NPY Y1 blocker 23.0*.
Cn1nc(C(F)(F)F)c(-c2cccc(C(F)(F)F)c2)c1NC(=O)c1ccco1 was read as NPY2 pot ag -11.4 and NPY1 pot ag -0.1.
Screening Cc1ccc([N+](=O)[O-])cc1NCC(=O)NN returned NPY2 pot ag 5.6, NPY1 pot ag -1.9 and NPY Y1 blocker 1.9.
C=CCc1ccccc1OCC(O)CN1CCN(c2ccc(OC)cc2)CC1 (stereo unspecified) was read as NPY2 pot ag 80.3*, NPY1 pot ag 90.7*, NPY Y2 blocker 3.7 and NPY Y1 blocker -15.2.
For O=C(N/N=C/c1ccc(Cl)cc1)c1sccc1OCc1ccc(F)cc1 the results were NPY2 pot ag -153.2, NPY1 pot ag -227.4, NPY Y2 blocker 113.4* and NPY Y1 blocker 109.3*.
NC(=O)c1cc([N+](=O)[O-])ccc1NCCN1C(=O)c2ccccc2C1=O was read as NPY2 pot ag -10.5, NPY1 pot ag -7.0 and NPY Y1 blocker 1.3.
Screening CCN(C(=O)COC(=O)c1c(C)c(-c2ccccc2)nc2ccccc12)C1CCS(=O)(=O)C1 (stereo unspecified) returned NPY2 pot ag -5.4 and NPY1 pot ag 24.1.
O=C(N/C(=C/c1cccc(Br)c1)c1nc(=S)[nH][nH]1)c1ccccc1 was read as NPY2 pot ag 25.5*, NPY1 pot ag 51.2*, NPY Y2 blocker -3.3 and NPY Y1 blocker -13.1.
Screening COc1ccc(C(O)c2coc3ccc(O)c(CN(C)C)c23)cc1 (stereo unspecified) returned NPY2 pot ag 100.4*, NPY1 pot ag 106.6*, NPY Y2 blocker 3.2 and NPY Y1 blocker -21.4.
COC(=O)CN1C(c2ccc(OC)cc2)=Nc2ccc(Cl)cc2C1c1ccccc1 (stereo unspecified) was read as NPY2 pot ag -9.3, NPY1 pot ag -7.0, NPY Y2 blocker 22.9* and NPY Y1 blocker 24.6*.
Screening Cn1nnc2c[n+](CC(=O)c3ccc4ccccc4c3)cc(Br)c21 returned NPY2 pot ag 57.0* and NPY1 pot ag 47.2*.
O=C(c1ccccc1)c1nn(-c2ccccc2)c2nnc(Cc3ccccc3)c(=O)n12 was read as NPY2 pot ag -53.3, NPY1 pot ag -128.4, NPY Y2 blocker 28.6* and NPY Y1 blocker 37.6*.
Screening C=CCn1c(SCc2c(C)noc2C)nc2ccccc2c1=O returned NPY2 pot ag -30.0, NPY1 pot ag -61.0, NPY Y2 blocker 29.3* and NPY Y1 blocker 63.6*.
`CC(O)CNCCNCc1c(OCc2ccccc2)ccc2ccccc12` (stereo unspecified) gave NPY2 pot ag -40.7, NPY1 pot ag -116.0, NPY Y2 blocker 37.7* and NPY Y1 blocker 95.8*.
For Cc1[nH]c2ccc(-c3nnc(SCC(=O)NCc4ccco4)n3Cc3ccccc3)cc2c1C the results were NPY2 pot ag 103.7*, NPY1 pot ag 111.8*, NPY Y2 blocker 1.9 and NPY Y1 blocker -4.8.
Screening CN1CCN(C(=S)Nc2cc([N+](=O)[O-])ccc2Cl)CC1 returned NPY2 pot ag 4.7, NPY1 pot ag -2.6, NPY Y2 blocker 1.1 and NPY Y1 blocker 8.8.
Screening CC(C)S(=O)(=O)c1cnc(-c2cccnc2)nc1N returned NPY2 pot ag 6.6 and NPY1 pot ag 7.8.
For CCCCOC(=O)c1cc(=O)[nH]c2ccccc12 the results were NPY2 pot ag -20.8, NPY1 pot ag -3.6, NPY Y2 blocker 1.8 and NPY Y1 blocker 8.8.
CS(=O)(=O)N(CC(O)CON=C1c2ccccc2-c2ccccc21)c1ccc(F)cc1 (stereo unspecified) was read as NPY2 pot ag 1.2, NPY1 pot ag 3.1, NPY Y2 blocker -1.1 and NPY Y1 blocker 1.6.
For Clc1cccc(Nc2nc(-c3ccncc3)cs2)c1 the results were NPY2 pot ag 50.7*, NPY1 pot ag 45.5* and NPY Y1 blocker -18.1.
For CCc1cccc(CC)c1NC(=O)COC(=O)C1(c2ccc(Cl)cc2)CCCC1 the results were NPY2 pot ag 5.7, NPY1 pot ag -26.2, NPY Y2 blocker 18.6* and NPY Y1 blocker 40.2*.
For COc1ccc(-c2nnc(N3CCCCC3)c3ccccc23)cc1 the results were NPY2 pot ag -11.1, NPY1 pot ag -9.1, NPY Y2 blocker 6.0 and NPY Y1 blocker 0.6.
O=C(Nc1ccccc1)C1CC2CCCC(C1)C2=O (stereo unspecified) was read as NPY2 pot ag 12.5, NPY1 pot ag 5.4, NPY Y2 blocker -0.7 and NPY Y1 blocker 4.6.
`COC(=O)CN1C(c2cccc(Cl)c2)=Nc2ccc(Cl)cc2C1c1ccccc1` (stereo unspecified) gave NPY2 pot ag -21.2, NPY1 pot ag -42.9, NPY Y2 blocker 27.6* and NPY Y1 blocker 38.7*.
For O=C(N/N=C/c1ccc(F)cc1)c1sccc1OCc1ccc(F)cc1 the results were NPY2 pot ag -39.4, NPY1 pot ag -50.3, NPY Y2 blocker 22.9* and NPY Y1 blocker 11.3.
COn1c(SCc2cccc(Cl)c2)nc2ccccc2c1=O was read as NPY2 pot ag -4.6, NPY1 pot ag -56.0, NPY Y2 blocker 17.3* and NPY Y1 blocker 21.9*.
`Cc1ccc(C(=O)c2cc([N+](=O)[O-])ccc2N2CCCCC2)c(C)c1` gave NPY2 pot ag -20.1, NPY1 pot ag -27.8, NPY Y2 blocker 21.9* and NPY Y1 blocker 29.8*.
Screening CCN(CC(=O)Nc1ccc([N+](=O)[O-])cc1OC)CC(=O)NC(C)(C)C returned NPY2 pot ag 3.0, NPY1 pot ag 5.9, NPY Y2 blocker 1.4 and NPY Y1 blocker -2.2.
For CC(=O)NCCc1c[nH]c2ccc(OCC(O)CNC(C)(C)C)cc12 (stereo unspecified) the results were NPY2 pot ag 57.3* and NPY1 pot ag 81.4*.
`C=CCOc1ccnc(-c2ccccc2)n1` gave NPY2 pot ag -9.1 and NPY1 pot ag -4.5.
Cc1ccc(OCC(O)CN2CCN(c3ccccc3)CC2)cc1 (stereo unspecified) was read as NPY2 pot ag -22.1, NPY1 pot ag -14.9, NPY Y2 blocker 9.9 and NPY Y1 blocker 5.8.
Screening COC(=O)c1ccc(OS(=O)(=O)N(C)C)cc1 returned NPY2 pot ag -2.2, NPY1 pot ag 0.0 and NPY Y1 blocker 6.6.
For O=C(CSc1nnc(-c2ccc(Cl)cc2)n1Cc1ccco1)NCc1ccc2c(c1)OCO2 the results were NPY2 pot ag -17.6, NPY1 pot ag -24.1, NPY Y2 blocker 40.9* and NPY Y1 blocker 41.9*.
